Test results taken from PMC6810844 (Cellular and molecular life sciences : CMLS, 2019).

Assays:
BoSGBPMLG-A = target: T1, BoSGBPMLG-A (Bacteroides ovatus, UniProt A0AAN3A7L1); assay: isothermal titration calorimetry; assay type: binding; conditions: 50 mM sodium phosphate pH 7.0, 25 °C
T1 sequence (A0AAN3A7L1 23-558): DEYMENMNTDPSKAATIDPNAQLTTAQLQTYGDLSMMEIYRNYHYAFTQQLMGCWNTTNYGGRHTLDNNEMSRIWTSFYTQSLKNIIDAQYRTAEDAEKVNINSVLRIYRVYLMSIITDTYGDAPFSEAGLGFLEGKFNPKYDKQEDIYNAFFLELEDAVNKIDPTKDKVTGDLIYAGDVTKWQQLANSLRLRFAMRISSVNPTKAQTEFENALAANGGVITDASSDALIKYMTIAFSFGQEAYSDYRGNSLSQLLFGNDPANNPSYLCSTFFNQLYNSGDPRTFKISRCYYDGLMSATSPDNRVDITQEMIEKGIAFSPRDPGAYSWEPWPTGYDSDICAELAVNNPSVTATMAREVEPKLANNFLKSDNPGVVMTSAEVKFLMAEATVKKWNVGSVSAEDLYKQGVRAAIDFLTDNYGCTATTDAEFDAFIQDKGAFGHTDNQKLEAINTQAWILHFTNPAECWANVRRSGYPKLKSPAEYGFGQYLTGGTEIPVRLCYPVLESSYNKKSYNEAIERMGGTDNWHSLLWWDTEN
Summary of the method: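 Recombinant His6-tagged protein was expressed in E. coli BL21(DE3), Ni-IMAC purified, and exchanged into 50 mM sodium phosphate pH 7.0. In the cell: 20–100 µM protein at 25 °C, stirred at 280 rpm. Injections: 2 µL, then 24 × 10 µL of 2.5–4.0 mg/mL polysaccharide or 1–2 mM oligosaccharide. Heat recorded. Molar polysaccharide Ka assumed a hexasaccharide motif for MLG and a Glc8-backbone motif for XyG.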

BoSGBPMLG-B = target: T2, BoSGBPMLG-B (Bacteroides ovatus, UniProt A0ABU3IRL2); assay: isothermal titration calorimetry; assay type: binding; conditions: 50 mM sodium phosphate pH 7.0, 25 °C; n fixed at 1
T2 sequence (A0ABU3IRL2 22-420): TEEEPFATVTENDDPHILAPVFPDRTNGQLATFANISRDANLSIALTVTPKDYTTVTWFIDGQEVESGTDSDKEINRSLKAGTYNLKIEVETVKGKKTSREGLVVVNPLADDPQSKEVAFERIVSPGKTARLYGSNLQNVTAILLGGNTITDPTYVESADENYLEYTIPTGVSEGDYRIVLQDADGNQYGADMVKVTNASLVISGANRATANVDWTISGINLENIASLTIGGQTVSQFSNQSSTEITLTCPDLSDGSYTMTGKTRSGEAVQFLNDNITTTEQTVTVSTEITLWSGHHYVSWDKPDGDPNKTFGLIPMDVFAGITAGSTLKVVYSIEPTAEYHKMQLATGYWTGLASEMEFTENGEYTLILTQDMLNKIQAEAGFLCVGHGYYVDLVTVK
Summary of the method: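 His6-tagged protein was produced in E. coli BL21(DE3) and purified by nickel affinity. Titrations ran at 25 °C in 50 mM sodium phosphate pH 7.0, except bMLG, which used 10 mM HEPES pH 7.0. 20–100 µM protein in the cell received one 2 µL injection, then 24 × 10 µL of 2.5–4.0 mg/mL polysaccharide or 1–2 mM oligosaccharide, with stirring at 280 rpm. MLG Ka was converted from g/L assuming a hexasaccharide motif.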

SMILES | Ka (M^-1) / BoSGBPMLG-A (BoSGBPMLG-A; n fixed at 1) | Ka (M^-1) / BoSGBPMLG-B (BoSGBPMLG-B) | Ka (M^-1) / BoSGBPMLG-A (BoSGBPMLG-A)
OC[C@H]1O[C@@H](O[C@H]2[C@H](O)[C@@H](O)[C@H](O[C@H]3[C@H](O)[C@@H](O)[C@H](O[C@H]4[C@H](O)[C@@H](O)[C@H](O[C@H]5[C@H](O)[C@@H](O)[C@H](O[C@H]6[C@H](O)[C@@H](O)C(O)O[C@@H]6CO)O[C@@H]5CO)O[C@@H]4CO)O[C@@H]3CO)O[C@@H]2CO)[C@H](O)[C@@H](O)[C@@H]1O (stereo partly drawn) [Cellohexaose] | (3.39 ± 0.03) × 10^3 | (3.1 ± 0.06) × 10^3 | 
OC[C@H]1O[C@@H](O[C@H]2[C@H](O)[C@@H](O)[C@H](O[C@@H]3[C@@H](O)[C@H](O[C@H]4[C@H](O)[C@@H](O)[C@H](O[C@H]5[C@H](O)[C@@H](O)[C@H](O[C@H]6[C@H](O)[C@@H](CO)OC(O)[C@@H]6O)O[C@@H]5CO)O[C@@H]4CO)O[C@H](CO)[C@H]3O)O[C@@H]2CO)[C@H](O)[C@@H](O)[C@@H]1O (stereo partly drawn) [MLG6, G4G3G4G4G3G] |  | (3.16 ± 0.19) × 10^3 | (1.44 ± 0.04) × 10^4
OC[C@H]1O[C@@H](O[C@H]2[C@H](O)[C@@H](O)[C@H](O[C@H]3[C@H](O)[C@@H](O)[C@H](O[C@@H]4[C@@H](O)[C@H](O[C@H]5[C@H](O)[C@@H](O)[C@H](O[C@H]6[C@H](O)[C@@H](O)[C@H](O[C@H]7[C@H](O)[C@@H](CO)OC(O)[C@@H]7O)O[C@@H]6CO)O[C@@H]5CO)O[C@H](CO)[C@H]4O)O[C@@H]3CO)O[C@@H]2CO)[C@H](O)[C@@H](O)[C@@H]1O (stereo partly drawn) [MLG7, G4G4G3G4G4G3G] |  | (4.69 ± 0.13) × 10^3 | (4.51 ± 0.34) × 10^4
